OXTR ag: agonists of human oxytocin receptor; CHO-OTR cells, Fluo-8 calcium fluorescence; normalized: DMSO 0%, oxytocin 100%; 320,000 compounds, 0.32% hits; AID 2435; P30559; activation, % at 3 µM;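 active = activation above the mean of all tested compounds plus 3 SD, cutoff set per screening run, cut at about 20% in these data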;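 note: peak over basal fluorescence ratio from a 100 s FLIPR kinetic read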
V1R ag counter: counter-screen for oxytocin receptor agonists: human V1a receptor agonists; CHO-V1R cells, Fluo-8 calcium fluorescence, agonist mode; 0% DMSO, 100% 3 nM vasopressin; activation, % at 3 µM; 320,000 compounds, 0.25% hits; P37288;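 active = activation above the mean activation of all tested compounds plus 3 SD, per screening run, cut at about 20% in these data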;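 note: signal is peak over basal fluorescence ratio across a 100 second FLIPR read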
TAAR1 antag: human TAAR1 antagonism; CHO RD-HGA16 TAAR1, Fluo-8 calcium fluorescence, antagonist; inhibition, % at 3 µM; 360,000 compounds, 1.5% hits;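 active = inhibition above a per-plate cutoff, the mean inhibition of test compounds on that plate plus 3 SD, cut at about 49% in these data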;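 note: 0% = DMSO plus EC80 beta-PEA response and 100% = DMSO alone without agonist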
Target sequence (Q96RJ0 whole entry, looked up): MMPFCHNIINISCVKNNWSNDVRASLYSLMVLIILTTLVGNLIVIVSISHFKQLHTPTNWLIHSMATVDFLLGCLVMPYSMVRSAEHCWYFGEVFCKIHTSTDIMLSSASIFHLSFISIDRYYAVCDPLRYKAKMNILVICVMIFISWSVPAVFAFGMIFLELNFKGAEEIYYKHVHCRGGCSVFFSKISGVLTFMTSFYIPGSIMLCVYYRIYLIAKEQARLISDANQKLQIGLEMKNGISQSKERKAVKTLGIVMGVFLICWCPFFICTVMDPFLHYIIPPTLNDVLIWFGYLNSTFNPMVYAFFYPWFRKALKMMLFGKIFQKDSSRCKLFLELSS
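Test system: CHO RD-HGA16 cells bearing hTAAR1 | Reagent: β-PEA, EC80 | Compound dosing: 3 µM, single point | Schedule: Dye loading 75 min at 37 °C, then 30 min room temperature | Signal: Calcium fluorescence with Fluo-8 | Evaluation: Percent inhibition of PEA-evoked calcium signal, max/basal emission ratio | Control set: DMSO-only wells and EC80 β-PEA-stimulated wells | Repeats: Singlicate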
TAAR1 ag: human TAAR1 agonism; Q96RJ0; CHO RD-HGA16 TAAR1, Fluo-8 calcium fluorescence; vehicle wells 0%, saturating PEA agonist 100%; activation, % at 3 µM; 360,000 compounds, 0.99% hits;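 active = activation above the mean activation of all test compounds in the run plus 3 SD, cut at about 38% in these data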
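System: CHO RD-HGA16 cells carrying human TAAR1 plus Gα16; Incubation: 17-24 h seeding, 75 min 37 °C dye, 30 min RT; Measured by: Fluo-8 fluorescence, 5 s baseline then 140 s kinetic read; Control set: DMSO and PEA EC100; Replication: single well for each compound.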
OXTR potentiate: human OXTR potentiation; CHO-OTR cells, Fluo-8 calcium fluorescence, potentiator mode; 0% = oxytocin EC15, 100% = EC100; activation, % at 3 µM; 320,000 compounds, 0.061% hits; AID 2445;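 active = activation above that plate's cutoff, the mean activation of tested compounds plus 3 SD, cut at about 6.6% in these data, passing the limit was not always enough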;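 note: 100% uses oxytocin at 75 nM as the full agonist control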
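Replication – single well per compound, singlicate · Assay system – CHO cell line stably expressing human OTR · Timing – 6 min pre-incubation, 100 s read · Measure – normalized max/min fluorescence ratio, % activation · Doses – 3.0 µM, one dose · Detection – Fluo-8 calcium dye fluorescence · Probe or stimulus – oxytocin near EC15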
* marks the source's active call; other numbers are inactive results; . = not tested or not shown. This is a sample that favours compounds with a hit; in the whole collection about 2.3% have one here.

SMILES | OXTR ag | V1R ag counter | TAAR1 antag | TAAR1 ag | OXTR potentiate
Cc1ccccc1C(=O)Nc1cccc(NC(=S)NC(=O)c2cccs2)c1 | -1 | 2 | -11 | 4 | -8
COc1cccc(N2CC(=O)N(NC(=O)CSc3nc(C)cc(C)c3C#N)CC2=O)c1 | 1 | 1 | -2 | -1 | -5
CCC(=O)c1ccc(OCC(=O)OCC(=O)N2c3ccccc3NC(=O)C2(C)C)cc1 | 5 | 9 | 52* | 13 | -15
CCOC(=O)c1sc(NC(=O)Nc2ccc(F)cc2)nc1C | 16 | 12 | 62* | 10 | -13
O=C(COC(=O)CNS(=O)(=O)c1ccc(Br)cc1Cl)NC1CC1 | 0 | 0 | -9 | 3 | -3
O=C(CSc1nnnn1-c1cccc2c1CCCC2)N1CCCCC1 | 6 | 6 | 8 | 45* | -10
Fc1ccc(NC(=S)N2CCOCC2)cc1Cl | 0 | 1 | 12 | 4 | -6
O=C(NCC(c1ccco1)N1CCCCC1)c1ccc(NS(=O)(=O)c2ccc(F)cc2)cc1 (centres undefined) | 0 | 1 | -3 | 2 | -4
CC(C)(C)[C@H]1COC(=O)[C@@H](Cc2ccc(F)cc2)C/C=C\C[C@@H](CC(=O)N[C@@H](CO)Cc2ccccc2)C(=O)N1 | -1 | 1 | 58* | 22 | 5
C[C@@]12CCC=C[C@H]1[C@H](c1ccccc1Br)N(Cc1ccccc1)C2=O | . | . | -3 | 1 | .
CC1c2[nH]c3ccccc3c2CCN1S(C)(=O)=O (centres undefined) | 2 | 2 | -8 | 4 | -12
Nc1nc(N)c2cc(Sc3cccc(C(F)(F)F)c3)ccc2n1 | . | . | -5 | 36 | .
COc1cccc(C2=CC(=O)C(C(C)(C)C)N2C(C)(C)C)c1 (centres undefined) | . | . | -19 | 1 | .
COc1ccc(-c2cc(C(=O)N3CCN(c4ccccn4)CC3)c3ccccc3n2)cc1 | 0 | 1 | 53* | 20 | 2
Cc1cc(C(=O)CN2C(=O)NC3(CCCc4ccccc43)C2=O)c(C)n1Cc1ccccc1 (centres undefined) | -1 | 0 | -7 | -1 | 3
O=C(O)Cn1c(=O)c2c3c(sc2n(Cc2ccc(F)cc2)c1=O)CCCC3 | 0 | 0 | 16 | 2 | -6
Cc1nn(-c2ccccc2)c(C)c1NC(=O)COC(=O)c1cc(Br)ccc1O | 0 | 0 | 61* | 18 | -8
COc1cc(C(=O)OCC(=O)Nc2sccc2C(N)=O)cc(OC)c1OC | 1 | 1 | 37 | 22 | -11
Cc1ccc(C(=O)CC(C(=O)O)n2ccc(C)n2)cc1 (centres undefined) | 1 | 1 | -5 | 3 | -6
O=C(N1CCOCC1)N1[C@H](COCc2ccccc2)C=CS1(=O)=O | . | . | -13 | 5 | .
C=CC[C@@H](CC(=O)N(CCO)Cc1ccccc1)C(=O)N[C@H](COC(=O)[C@@H](CC=C)Cc1ccc(F)cc1)C(C)(C)C | -2 | 0 | 19 | 7 | -9
CCOC(=O)C1=C(COC(=O)/C=C/c2ccccc2F)NC(=O)NC1C (centres undefined) | 0 | 1 | 56* | 23 | -2
Cc1cccc(C)c1NC(=O)CCCCCC1NC(=O)NC1C (centres undefined) | 1 | 1 | -8 | 5 | -2
COCCN1CCn2c(nc3cc([N+](=O)[O-])ccc32)C1 | 1 | 1 | -33 | 1 | 5
COc1ccc(C2C=C(c3ccc(Br)s3)Nc3ncnn32)cc1OC (centres undefined) | 23* | 17 | . | . | -23
SMILES | OXTR ag | V1R ag counter | TAAR1 antag | TAAR1 ag | OXTR potentiate
COc1ccc(OC)c(S(=O)(=O)N(C)CC(=O)N2CCc3ccccc3C2)c1 | 0 | 0 | 13 | 45* | -7
CCOc1ccc2nnnn2n1 | 1 | 0 | -4 | 10 | -5
Cc1ccccc1NC(=O)c1cccc(N2C(=O)C3CCCCC3C2=O)c1 (centres undefined) | 3 | 5 | -15 | 4 | -11
Cc1cccc(OCC(=O)Nc2ccc(S(=O)(=O)N3CCCC3)cc2)c1 | 4 | 6 | -4 | 9 | -15
Cc1c(C(=O)NCCC2=CCCCC2)oc2ccc(S(=O)(=O)N3CCC4(CC3)OCCO4)cc12 | 0 | 2 | 60* | 21 | -12
CCOc1cccc2sc(N(CCCN(C)C)C(=O)c3ccc(S(=O)(=O)N(CC)Cc4ccccc4)cc3)nc12 | 12 | 11 | 55* | 28 | -13
Cc1ccc(C)c(OCC(=O)N/N=C/c2c(C)nn(-c3ccccc3)c2Cl)c1 | -1 | 0 | 53* | 11 | -7
CCC(Sc1nc(C)cc(=O)[nH]1)C(=O)Nc1sc2c(c1C#N)CCCC2 (centres undefined) | 1 | 1 | -32 | 40* | -5
O=C(Nc1ccncc1)Nc1ccc(F)c(Cl)c1 | 7 | 5 | 19 | 49* | -15
COc1ccc(CN(C)C(=O)C(CCSC)NS(=O)(=O)c2ccc3c(c2)OCCO3)c(OC)c1OC (centres undefined) | . | . | 56* | 12 | .
O=C(Cc1ccccc1)N/N=C/C=C/c1ccccc1[N+](=O)[O-] | -2 | 8 | 5 | 1 | -7
O=C(Cc1ccc(Cl)cc1Cl)Nc1ccncc1 | 9 | 9 | 20 | 6 | -8
O=C(Nc1ccccc1)N(O)c1ccc(Cl)cc1 | 1 | 0 | 4 | 38* | -21
COc1cc(CCN(C(=O)c2cc3ccccc3[nH]2)C(C)c2nc3ccccc3[nH]2)cc(OC)c1 (centres undefined) | . | . | 65* | 2 | .
CS(=O)(=O)N1CCN(C(=O)c2cc(-c3ccccc3)nc3ccccc23)CC1 | 3 | 2 | 12 | 11 | -6
COc1ccc(C(=O)Nc2cccc(/C(C)=N\NC(=O)c3ccoc3C)c2)cc1OC | . | . | 49* | 13 | .
Cn1cccc1/C=C(\C#N)C(N)=S | 0 | 1 | -10 | 17 | 0
O=C1NC(c2ccccc2)C(C(=O)c2cccs2)C(O)(C(F)(F)F)N1 (centres undefined) | 0 | 0 | 10 | 2 | -6
CCCCNc1c(-c2ccc(SC(C)CC)c(OC)c2)nc2ccc(C)cn12 (centres undefined) | -3 | 0 | 87* | 9 | -11
Fc1ccccc1CCNc1c2c(nc3ncnn13)CCCC2 | 6 | 5 | 1 | 30 | -9
CCCN(CCC)S(=O)(=O)c1ccc(C(=O)N2CCC(=O)c3ccccc32)cc1 | -1 | 2 | 60* | 7 | -12
COc1ccc(C(O)CNc2ccc(C)cc2)cc1 (centres undefined) | 3 | 1 | 3 | 4 | 1
CC(NC(=O)CNC(=O)c1sc2ccccc2c1Cl)c1ccc(S(N)(=O)=O)cc1 (centres undefined) | -1 | 0 | 0 | 3 | -1
COc1ccccc1Nc1nnc(SCC(=O)N2CCCC2=O)s1 | 0 | 1 | -6 | 3 | -4
Cc1ccsc1/C=N/NC(=O)c1nnn(-c2nonc2N)c1CN(C)c1ccccc1 | 6 | 7 | 49* | 7 | -13

Bioassay records as filed in PubChem BioAssay.
